These results are taken from ChEMBL document CHEMBL1212913, “Quinazolin-4-one derivatives: A novel class of noncompetitive NR2C/D subunit-selective N-methyl-D-aspartate receptor antagonists” (J Med Chem, 2010).

Test [1] deals with Glutamate NMDA receptor; Grin1/Grin2b (Rattus norvegicus, UniProt P35439+Q00960). As to the kind of experiment: Antagonist activity at rat recombinant NR1-NR2B receptor expressed in Xenopus oocytes at holding potential of -40mV by two-electrode voltage-clamp electrophysiology. Type of test: functional, cell-based, Oocyte. The following applies: read-out: IC50. The gist of the method: (§1)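 Oocytes expressing rat NR1-1a with NR2A, NR2B, NR2C or NR2D, clamped at −40 mV in Ba2+/HEPES recording solution pH 7.4, 23°C. Current evoked by 100 μM glutamate plus 30 μM glycine. Final DMSO 0.05-0.5%, 5-7 inhibitor concentrations, ≥4 oocytes each. IC50 from Hill fit of normalized mean composite data. […] Some NR2A oocytes given BAPTA-AM or K-BAPTA.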
(Two-electrode voltage clamp holds a large cell at a set potential and records current.)

The target in test [2] is Glutamate NMDA receptor; Grin1/Grin2c (Rattus norvegicus, UniProt P35439+Q00961). Put plainly: Antagonist activity at rat recombinant NR1-NR2C receptor expressed in Xenopus oocytes at holding potential of -40mV by two-electrode voltage-clamp electrophysiology. In kind it is functional, cell-based, Oocyte. The gist of the method: as §1
For test [3], the species on record is Rattus norvegicus. Put plainly: Selectivity ratio of IC50 for rat recombinant NR1-NR2A receptor to IC50 for rat recombinant NR1-NR2D receptor. The method in brief:
(§2)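 Ratio of fitted IC50 values, either NR2A/NR2D or GluR1/NR2D, from two-electrode voltage-clamp Hill fits in oocytes. Where noted, calculated from IC50 values rounded to the nearest μM.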

The species entered for test [4] is Rattus norvegicus. Put plainly: Selectivity ratio of IC50 for rat recombinant GLuR1 to IC50 for rat recombinant NR1-NR2D receptor. The method in brief: as §2
Test [5] has as its target Glutamate NMDA receptor; Grin1/Grin2a (Rattus norvegicus, UniProt P35439+Q00959). As to the kind of experiment: Antagonist activity at rat recombinant NR1-NR2A receptor expressed in Xenopus oocytes at holding potential of -40mV by two-electrode voltage-clamp electrophysiology. Type of test: functional, cell-based, Oocyte. To be noted: read-out: IC50. The method in brief: as §1

In another test the target is Glutamate receptor 1 (Rattus norvegicus, UniProt P19490). As to the kind of experiment: Antagonist activity at rat recombinant GLuR1 expressed in Xenopus oocytes assessed as inhibition of glutamate-induced current by two-electrode voltage-clamp electrophysiology. In kind it is functional, cell-based, Oocyte. The gist of the method:
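Two-electrode voltage clamp at −40 mV on Xenopus oocytes expressing rat GluR1, perfused with 90 NaCl, 1.0 KCl, 0.5 BaCl2, 0.005 EDTA, 10 HEPES (mM), pH 7.4, 23°C; activated by 100 μM glutamate. From 20 mM DMSO stocks, 5-7 concentrations, ≥4 oocytes each. Hill fit to mean composite curves normalized to control, minimum usually fixed at 0. Response >75% at 100 μM reported as >300 μM.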

For test [6], the target named is Ionotropic glutamate receptor NMDA 1/2D (Rattus norvegicus, UniProt P35439+Q62645). Put plainly: Antagonist activity at rat recombinant NR1-NR2D receptor expressed in Xenopus oocytes at holding potential of -40mV by two-electrode voltage-clamp electrophysiology. In kind it is functional, cell-based, Oocyte. The method in brief:
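Oocytes expressing rat NR1-1a with NR2A, NR2B, NR2C or NR2D, clamped at −40 mV in Ba2+/HEPES recording solution pH 7.4, 23°C. Current evoked by 100 μM glutamate plus 30 μM glycine. Final DMSO 0.05-0.5%, 5-7 inhibitor concentrations, ≥4 oocytes each. IC50 from Hill fit of normalized mean composite data. Some NR2A oocytes given BAPTA-AM or K-BAPTA.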

Chain of Glutamate NMDA receptor; Grin1/Grin2a (Q00959 whole entry, other chains not shown): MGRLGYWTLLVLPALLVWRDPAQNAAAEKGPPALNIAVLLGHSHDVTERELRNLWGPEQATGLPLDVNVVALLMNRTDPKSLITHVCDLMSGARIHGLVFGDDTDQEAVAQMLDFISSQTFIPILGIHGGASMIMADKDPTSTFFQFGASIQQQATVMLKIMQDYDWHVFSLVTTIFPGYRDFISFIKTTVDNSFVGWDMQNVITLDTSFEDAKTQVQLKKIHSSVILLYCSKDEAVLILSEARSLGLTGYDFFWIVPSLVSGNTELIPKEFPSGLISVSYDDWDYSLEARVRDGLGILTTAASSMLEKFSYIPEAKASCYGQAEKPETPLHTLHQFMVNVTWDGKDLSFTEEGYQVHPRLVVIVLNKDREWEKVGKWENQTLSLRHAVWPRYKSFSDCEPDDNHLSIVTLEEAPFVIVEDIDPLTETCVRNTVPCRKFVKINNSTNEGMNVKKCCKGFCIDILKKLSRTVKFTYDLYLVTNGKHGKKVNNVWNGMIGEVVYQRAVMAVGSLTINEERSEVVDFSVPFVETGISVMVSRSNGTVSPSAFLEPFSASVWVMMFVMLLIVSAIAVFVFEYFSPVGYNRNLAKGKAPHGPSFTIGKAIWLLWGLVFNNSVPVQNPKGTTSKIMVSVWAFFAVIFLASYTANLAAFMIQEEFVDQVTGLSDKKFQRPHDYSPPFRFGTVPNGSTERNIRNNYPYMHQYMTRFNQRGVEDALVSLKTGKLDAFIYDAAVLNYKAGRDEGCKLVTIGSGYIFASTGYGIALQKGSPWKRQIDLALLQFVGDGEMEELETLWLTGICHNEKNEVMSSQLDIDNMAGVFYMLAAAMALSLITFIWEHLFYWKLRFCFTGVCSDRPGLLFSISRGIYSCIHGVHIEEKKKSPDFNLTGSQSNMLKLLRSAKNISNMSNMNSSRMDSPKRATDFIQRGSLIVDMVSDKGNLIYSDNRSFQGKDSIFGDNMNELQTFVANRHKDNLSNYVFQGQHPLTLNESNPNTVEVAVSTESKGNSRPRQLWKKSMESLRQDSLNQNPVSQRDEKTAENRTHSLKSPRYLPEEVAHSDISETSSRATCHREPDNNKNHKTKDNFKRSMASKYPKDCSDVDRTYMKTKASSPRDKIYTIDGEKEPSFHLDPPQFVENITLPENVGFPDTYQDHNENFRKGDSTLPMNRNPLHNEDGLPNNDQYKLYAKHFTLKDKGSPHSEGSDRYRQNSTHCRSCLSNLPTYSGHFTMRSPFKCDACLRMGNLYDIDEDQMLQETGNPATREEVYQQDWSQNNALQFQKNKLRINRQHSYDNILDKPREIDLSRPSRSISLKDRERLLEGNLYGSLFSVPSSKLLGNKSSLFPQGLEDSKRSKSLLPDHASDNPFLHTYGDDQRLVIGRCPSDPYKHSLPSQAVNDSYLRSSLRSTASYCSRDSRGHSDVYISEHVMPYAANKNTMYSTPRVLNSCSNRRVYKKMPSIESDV
Chain of Glutamate NMDA receptor; Grin1/Grin2b (Q00960 whole entry, other chains not shown): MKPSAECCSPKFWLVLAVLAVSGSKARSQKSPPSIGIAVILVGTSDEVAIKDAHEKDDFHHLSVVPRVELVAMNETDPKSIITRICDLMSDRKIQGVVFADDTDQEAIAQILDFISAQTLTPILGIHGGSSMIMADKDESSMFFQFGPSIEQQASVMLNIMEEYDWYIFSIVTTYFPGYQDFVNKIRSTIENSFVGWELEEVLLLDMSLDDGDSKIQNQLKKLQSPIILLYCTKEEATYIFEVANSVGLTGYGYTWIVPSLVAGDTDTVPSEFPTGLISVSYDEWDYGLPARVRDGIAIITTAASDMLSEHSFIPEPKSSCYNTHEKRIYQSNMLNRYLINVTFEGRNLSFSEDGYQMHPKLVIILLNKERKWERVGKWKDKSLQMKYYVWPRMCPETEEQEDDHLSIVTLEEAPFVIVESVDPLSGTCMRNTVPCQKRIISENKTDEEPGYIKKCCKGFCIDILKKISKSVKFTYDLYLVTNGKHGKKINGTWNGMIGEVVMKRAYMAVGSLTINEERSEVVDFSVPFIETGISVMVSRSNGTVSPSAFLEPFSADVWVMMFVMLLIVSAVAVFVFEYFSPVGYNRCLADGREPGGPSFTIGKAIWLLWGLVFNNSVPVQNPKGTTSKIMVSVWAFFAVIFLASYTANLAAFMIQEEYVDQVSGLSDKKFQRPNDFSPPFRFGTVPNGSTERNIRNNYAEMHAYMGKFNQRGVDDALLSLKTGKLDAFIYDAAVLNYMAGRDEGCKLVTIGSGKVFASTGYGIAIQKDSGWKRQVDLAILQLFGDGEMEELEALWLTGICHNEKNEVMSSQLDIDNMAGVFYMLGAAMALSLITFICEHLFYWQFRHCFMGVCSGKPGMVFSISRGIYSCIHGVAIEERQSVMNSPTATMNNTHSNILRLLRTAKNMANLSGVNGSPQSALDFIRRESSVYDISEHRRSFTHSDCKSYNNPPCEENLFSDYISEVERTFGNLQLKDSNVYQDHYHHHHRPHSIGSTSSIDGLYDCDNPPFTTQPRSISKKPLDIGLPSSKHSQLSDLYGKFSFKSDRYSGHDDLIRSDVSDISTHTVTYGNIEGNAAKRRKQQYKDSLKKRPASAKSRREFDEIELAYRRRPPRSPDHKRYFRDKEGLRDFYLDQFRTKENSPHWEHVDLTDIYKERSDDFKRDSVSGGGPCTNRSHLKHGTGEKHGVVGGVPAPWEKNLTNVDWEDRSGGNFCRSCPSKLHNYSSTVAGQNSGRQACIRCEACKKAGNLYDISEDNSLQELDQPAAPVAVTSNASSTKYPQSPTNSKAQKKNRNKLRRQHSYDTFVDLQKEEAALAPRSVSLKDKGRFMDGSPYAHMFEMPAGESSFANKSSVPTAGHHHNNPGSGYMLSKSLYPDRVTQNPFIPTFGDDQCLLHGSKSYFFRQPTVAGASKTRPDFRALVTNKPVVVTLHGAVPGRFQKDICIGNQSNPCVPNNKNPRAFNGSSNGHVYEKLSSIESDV
Chain of Glutamate NMDA receptor; Grin1/Grin2c (Q00961 whole entry, other chains not shown): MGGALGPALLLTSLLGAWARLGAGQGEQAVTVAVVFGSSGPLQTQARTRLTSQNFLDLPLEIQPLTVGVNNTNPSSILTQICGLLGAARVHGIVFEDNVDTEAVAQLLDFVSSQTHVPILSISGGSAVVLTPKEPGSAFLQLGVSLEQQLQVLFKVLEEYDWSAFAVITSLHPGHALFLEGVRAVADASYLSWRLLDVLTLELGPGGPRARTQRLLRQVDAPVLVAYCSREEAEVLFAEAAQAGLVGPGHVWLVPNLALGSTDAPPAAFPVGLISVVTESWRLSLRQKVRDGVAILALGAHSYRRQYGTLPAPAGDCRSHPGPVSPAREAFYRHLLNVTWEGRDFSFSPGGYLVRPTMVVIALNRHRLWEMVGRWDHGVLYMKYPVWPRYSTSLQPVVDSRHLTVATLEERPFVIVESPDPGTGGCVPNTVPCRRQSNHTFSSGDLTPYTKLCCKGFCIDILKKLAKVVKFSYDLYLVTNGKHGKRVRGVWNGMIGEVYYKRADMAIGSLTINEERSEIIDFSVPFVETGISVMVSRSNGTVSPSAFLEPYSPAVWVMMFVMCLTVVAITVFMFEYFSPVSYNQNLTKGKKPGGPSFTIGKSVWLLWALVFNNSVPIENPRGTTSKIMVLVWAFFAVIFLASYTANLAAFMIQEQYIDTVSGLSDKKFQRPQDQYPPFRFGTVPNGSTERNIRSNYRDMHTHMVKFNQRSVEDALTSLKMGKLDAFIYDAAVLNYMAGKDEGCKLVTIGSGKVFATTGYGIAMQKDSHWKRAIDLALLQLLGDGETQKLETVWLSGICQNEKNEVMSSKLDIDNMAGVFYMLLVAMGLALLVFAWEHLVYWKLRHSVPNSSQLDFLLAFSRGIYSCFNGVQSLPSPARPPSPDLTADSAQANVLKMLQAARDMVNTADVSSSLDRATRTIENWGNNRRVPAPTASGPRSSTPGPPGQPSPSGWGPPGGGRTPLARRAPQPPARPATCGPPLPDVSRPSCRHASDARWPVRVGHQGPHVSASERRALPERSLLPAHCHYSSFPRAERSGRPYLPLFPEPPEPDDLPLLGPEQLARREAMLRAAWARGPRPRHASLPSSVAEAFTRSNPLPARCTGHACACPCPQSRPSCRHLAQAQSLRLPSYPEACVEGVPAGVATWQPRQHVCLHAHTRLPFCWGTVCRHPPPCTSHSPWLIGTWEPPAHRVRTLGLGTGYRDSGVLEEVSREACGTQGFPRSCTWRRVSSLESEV
Chain of Glutamate receptor 1 (P19490 whole entry, the tested form may be a part): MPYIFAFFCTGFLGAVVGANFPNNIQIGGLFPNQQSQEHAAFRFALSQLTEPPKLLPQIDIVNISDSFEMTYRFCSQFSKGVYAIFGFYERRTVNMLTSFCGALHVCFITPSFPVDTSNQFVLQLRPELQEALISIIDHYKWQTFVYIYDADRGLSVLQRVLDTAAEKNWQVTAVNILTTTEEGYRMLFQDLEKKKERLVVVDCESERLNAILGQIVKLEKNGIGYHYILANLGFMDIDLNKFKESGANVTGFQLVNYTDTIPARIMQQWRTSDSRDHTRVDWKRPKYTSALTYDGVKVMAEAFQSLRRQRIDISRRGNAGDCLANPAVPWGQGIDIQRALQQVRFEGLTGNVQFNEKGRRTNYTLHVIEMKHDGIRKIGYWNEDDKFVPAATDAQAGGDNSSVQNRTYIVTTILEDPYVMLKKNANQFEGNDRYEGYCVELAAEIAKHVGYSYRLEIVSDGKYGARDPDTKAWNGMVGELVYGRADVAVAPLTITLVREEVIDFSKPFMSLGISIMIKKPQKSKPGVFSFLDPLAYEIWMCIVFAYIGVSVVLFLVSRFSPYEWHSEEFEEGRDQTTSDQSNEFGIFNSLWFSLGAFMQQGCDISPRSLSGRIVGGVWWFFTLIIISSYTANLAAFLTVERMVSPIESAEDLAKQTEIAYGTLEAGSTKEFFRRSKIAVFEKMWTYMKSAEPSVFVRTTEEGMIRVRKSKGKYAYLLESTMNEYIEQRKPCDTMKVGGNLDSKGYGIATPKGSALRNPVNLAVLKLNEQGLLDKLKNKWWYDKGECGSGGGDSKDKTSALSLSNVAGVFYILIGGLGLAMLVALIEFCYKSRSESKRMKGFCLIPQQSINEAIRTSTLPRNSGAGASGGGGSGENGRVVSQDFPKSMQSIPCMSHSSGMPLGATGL

A word on the IC50: it is the concentration needed to halve the response being measured. As for `COC(=O)c1cccc(/C=C/c2nc3ccc(OC)cc3c(=O)n2-c2ccc(C(=O)O)cc2)c1`, the IC50 was found to be 39 µM in test [1]; 15 µM in test [2]; 80 µM in test [5]; 41 µM at Glutamate receptor 1; 6 µM in test [6]. For the same compound, the Ratio IC50 in the test listed under Rattus norvegicus [3] stood at 13; in the test listed under Rattus norvegicus [4] it was 7.

Turning to `O=C(O)c1ccc(-n2c(/C=C/c3cccc([N+](=O)[O-])c3)nc3ccc(-c4cccs4)cc3c2=O)cc1`, the IC50 in test [1] turned out to be 129 µM; in test [2] it was 5 µM; in test [5], 157 µM; at Glutamate receptor 1, 280 µM; in test [6], 3 µM. Also, the values for the Ratio IC50 in the test filed under Rattus norvegicus [3] and in the test filed under Rattus norvegicus [4] were 52 and 93, respectively.

On to `O=C(O)c1ccc(-n2c(/C=C/c3cccc([N+](=O)[O-])c3)nc3ccc(O)cc3c2=O)cc1`, for which the IC50 was more than 300 µM in test [1]; 43 µM in test [2]; 237 µM in test [5]; 96 µM at Glutamate receptor 1; 10 µM in test [6]. Further, the Ratio IC50 stood at 24 in the test filed under Rattus norvegicus [3] and 10 in the test listed under Rattus norvegicus [4].

In the case of `CCCc1ccc2nc(/C=C/c3cccc([N+](=O)[O-])c3)n(-c3ccc(C(=O)O)cc3)c(=O)c2c1`, the IC50 in test [1] was determined as 18 µM; in test [2], 3 µM; in test [5] it was 28 µM; at Glutamate receptor 1, 50 µM; in test [6] it was 4 µM. Also, the results for the Ratio IC50 in the test listed under Rattus norvegicus [3] and in the test listed under Rattus norvegicus [4] were 7 and 13, respectively.

On to `O=C(O)c1ccc(-n2c(/C=C/c3cccnc3)nc3ccc(I)cc3c2=O)cc1`, for which the IC50 stood at 31 µM in test [1]; 6 µM in test [2]; 26 µM in test [5]; 61 µM at Glutamate receptor 1; 4 µM in test [6]. Besides, the values for the Ratio IC50 in the test filed under Rattus norvegicus [3] and in the test listed under Rattus norvegicus [4] were 7 and 15, respectively.

Regarding `O=C(O)c1ccc(-n2c(/C=C/c3cccc([N+](=O)[O-])c3)nc3cc(Cl)ccc3c2=O)cc1`, the IC50 in test [1] stood at 52 µM; in test [2], 16 µM; in test [5] it was 32 µM; on Glutamate receptor 1, 41 µM; in test [6] it was 15 µM. For the same compound, the results for the Ratio IC50 in the test listed under Rattus norvegicus [3] and in the test listed under Rattus norvegicus [4] were 2 and 3, respectively.

Turning to `Cc1ccccc1-n1c(/C=C/c2cccnc2)nc2ccc(I)cc2c1=O`, the concentration for half-maximal inhibition (IC50) is 156 µM in test [1]; 70 µM in test [2]; more than 300 µM in test [5]; 83 µM at Glutamate receptor 1; 25 µM in test [6]. In addition, the Ratio IC50 was more than 12 in the test listed under Rattus norvegicus [3] and 3 in the test filed under Rattus norvegicus [4].

Consider `O=C(O)c1ccc(-n2c(/C=C/c3cccc([N+](=O)[O-])c3)nc3ccc(I)cc3c2=O)cc1`, for which the IC50 is 6 µM in test [1]; 1 µM in test [2]; 18 µM in test [5]; 31 µM on Glutamate receptor 1; 0.6 µM in test [6]. The Ratio IC50 in the test listed under Rattus norvegicus [3] came out at 18; in the test filed under Rattus norvegicus [4], 52.

In the case of `COc1ccc2nc(/C=C/c3cccc([N+](=O)[O-])c3)n(-c3cccc(C(=O)O)c3)c(=O)c2c1`, the IC50 in test [1] is more than 300 µM; in test [2], 24 µM; in test [5], 208 µM; at Glutamate receptor 1, 289 µM; in test [6], 13 µM. In addition, the Ratio IC50 in the test filed under Rattus norvegicus [3] was 16; in the test filed under Rattus norvegicus [4], 22.

`O=C(O)c1ccc(-n2c(/C=C/c3cccc([N+](=O)[O-])c3)nc3ccc(-c4ccccc4)cc3c2=O)cc1`: the IC50 in test [1] was determined as 3 µM; in test [2], 2 µM; in test [5], 11 µM; on Glutamate receptor 1 it was 5 µM; in test [6] it was 2 µM. For the same compound, the Ratio IC50 in the test filed under Rattus norvegicus [3] worked out at 6; in the test filed under Rattus norvegicus [4], 3.

For `O=C(O)c1ccc(-n2c(/C=C/c3cccc([N+](=O)[O-])c3)nc3c(Cl)cccc3c2=O)cc1`, the IC50 in test [1] stood at 243 µM; in test [2] it was 12 µM; in test [5], 56 µM; at Glutamate receptor 1, 87 µM; in test [6], 9 µM. The Ratio IC50 came out at 6 in the test filed under Rattus norvegicus [3] and 10 in the test listed under Rattus norvegicus [4].

For the compound `COc1ccccc1-n1c(/C=C/c2cccnc2)nc2ccc(I)cc2c1=O`, the IC50 in test [1] is 30 µM; in test [2], 3 µM; in test [5], 31 µM; on Glutamate receptor 1 it was 199 µM; in test [6], 3 µM. For the same compound, the Ratio IC50 in the test filed under Rattus norvegicus [3] came out at 10; in the test listed under Rattus norvegicus [4] it was 66.

On to `CC(C)c1ccc2nc(/C=C/c3cccc([N+](=O)[O-])c3)n(-c3ccc(C(=O)O)cc3)c(=O)c2c1`, for which the concentration for half-maximal inhibition (IC50) in test [1] amounted to 98 µM; in test [2] it was 6 µM; in test [5], 101 µM; on Glutamate receptor 1, 200 µM; in test [6], 7 µM. The Ratio IC50 in the test listed under Rattus norvegicus [3] was determined as 14; in the test filed under Rattus norvegicus [4], 29.

As to `CN(C)c1ccc(/C=C/c2nc3ccccc3c(=O)n2-c2ccc(C(=O)O)cc2)cc1`, the IC50 was more than 300 µM in test [1]; 63 µM in test [2]; more than 300 µM in test [5]; more than 300 µM at Glutamate receptor 1; 53 µM in test [6]. Moreover, the Ratio IC50 in the test listed under Rattus norvegicus [3] and in the test listed under Rattus norvegicus [4] was more than 5 throughout.

Take `O=C(O)c1cccc(-n2c(/C=C/c3cccc([N+](=O)[O-])c3)nc3ccc(I)cc3c2=O)c1`: the half-inhibitory concentration (IC50) amounted to 11 µM in test [1]; 2 µM in test [2]; 8 µM in test [5]; 21 µM on Glutamate receptor 1; 1 µM in test [6]. Further, the Ratio IC50 in the test listed under Rattus norvegicus [3] was 8; in the test listed under Rattus norvegicus [4], 21.

`COc1ccc2cc(/C=C/c3nc4ccccc4c(=O)n3-c3ccc(C(=O)O)cc3)ccc2c1`: the IC50 stood at 36 µM in test [1]; 20 µM in test [2]; 63 µM in test [5]; 103 µM at Glutamate receptor 1; 11 µM in test [6]. For the same compound, the Ratio IC50 in the test listed under Rattus norvegicus [3] came to 6; in the test filed under Rattus norvegicus [4] it was 9.

As for `O=c1c2cc(I)ccc2nc(/C=C/c2cccnc2)n1-c1ccccc1[N+](=O)[O-]`, the IC50 is 105 µM in test [1]; 19 µM in test [2]; 206 µM in test [5]; more than 300 µM on Glutamate receptor 1; 5 µM in test [6]. The Ratio IC50 in the test listed under Rattus norvegicus [3] worked out at 41; in the test listed under Rattus norvegicus [4], 60.

As for `O=c1c2cc(I)ccc2nc(/C=C/c2cccnc2)n1-c1ccc([N+](=O)[O-])cc1`, the IC50 in test [1] was more than 300 µM; in test [2] it was 204 µM; in test [5] it was more than 300 µM; on Glutamate receptor 1, more than 300 µM; in test [6], 218 µM. Also, the Ratio IC50 in the test listed under Rattus norvegicus [3] and in the test listed under Rattus norvegicus [4] was 1 each time.

Turning to `COC(=O)c1ccc(-n2c(/C=C/c3cccc([N+](=O)[O-])c3)nc3ccc(OC)cc3c2=O)cc1`, the IC50 in test [1] is 46 µM; in test [2], 39 µM; in test [5] it was 218 µM; at Glutamate receptor 1, 138 µM; in test [6], 38 µM. Moreover, the Ratio IC50 in the test listed under Rattus norvegicus [3] is 6; in the test filed under Rattus norvegicus [4] it was 4.

Consider `Cc1ccc2nc(/C=C/c3ccccc3)n(-c3ccc(C(=O)O)cc3)c(=O)c2c1`, for which the IC50 in test [1] was 25 µM; in test [2], 22 µM; in test [5], 39 µM; at Glutamate receptor 1, 21 µM; in test [6], 26 µM. Besides, the results for the Ratio IC50 in the test listed under Rattus norvegicus [3] and in the test filed under Rattus norvegicus [4] were 2 and 1, respectively.

For the compound `CSc1ccc(/C=C/c2nc3ccccc3c(=O)n2-c2ccc(C(=O)O)cc2)cc1`, the IC50 in test [1] amounted to 79 µM; in test [2] it was 42 µM; in test [5] it was 211 µM; on Glutamate receptor 1 it was 244 µM; in test [6] it was 22 µM. In addition, the results for the Ratio IC50 in the test filed under Rattus norvegicus [3] and in the test filed under Rattus norvegicus [4] were 10 and 11, respectively.

In the case of `O=c1c2cc(I)ccc2nc(/C=C/c2cccnc2)n1-c1ccccc1`, the IC50 was more than 300 µM in test [1]; more than 300 µM in test [2]; 132 µM in test [5]; more than 300 µM on Glutamate receptor 1; 108 µM in test [6]. Moreover, the Ratio IC50 in the test listed under Rattus norvegicus [3] was found to be 1; in the test filed under Rattus norvegicus [4] it was 3.

As to `O=c1c2ccccc2nc(/C=C/c2cccnc2)n1-c1ccccc1`, the 50% inhibitory concentration (IC50) in test [1] came out at 51 µM; in test [2], 140 µM; in test [5], 40 µM; on Glutamate receptor 1 it was 74 µM; in test [6] it was 35 µM. In addition, the Ratio IC50 was 1 in the test filed under Rattus norvegicus [3] and 2 in the test filed under Rattus norvegicus [4].
